One assay concerns Staphylococcus aureus. The assay is described as follows: Antimicrobial activity against Staphylococcus aureus 209P. Format: functional, organism-based.
In another assay the test system is KB. The assay can be described thus: Cytotoxicity against human KB cells at 3.7 ug/ml after 48 hrs. Format: functional, cell-based. In outline: (§1)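 KB (human oral epidermoid carcinoma) or L1210 (mouse leukemia) cells were incubated at 37 °C for 48 h in medium with graded concentrations of compound, dissolved in 0.6% Me2SO. IC50 was read from a plot of log concentration against growth rate of the treated cells.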

The next assay concerns L1210. The assay can be described thus: Cytotoxicity against mouse L1210 cells at 5.1 ug/ml after 48 hrs. Format: functional, cell-based. In outline:
as §1

In the next assay the test system is Micrococcus luteus. The assay is described as follows: Antimicrobial activity against Micrococcus luteus IFM2066. Format: functional.
Another assay relates to Cryptococcus neoformans. The assay can be described thus: Antimicrobial activity against Cryptococcus neoformans IFM46914. Format: functional.
Assay [1] has as its system Trichophyton benhamiae. The assay can be described thus: Antimicrobial activity against Trichophyton mentagrophytes. Format: functional, Arthroderma benhamiae.
The subject of assay [2] is Trichophyton benhamiae. The assay can be described thus: Antimicrobial activity against Trichophyton mentagrophytes IFM45110. Format: functional, Arthroderma benhamiae.

≈ marks a conversion by molar mass, not a printed value. Calls of active or inactive are those of the source. No cut-off for these calls is given here.

On to `C=C1CC[C@@H]2CCC3=C([C@@H](C/C(C)=C/[C@@H](O)C1)N(CCc1c[nH]c4ccccc14)C3=O)C2(C)C` [CESPITULACTAM J], for which the result in the assay on Staphylococcus aureus, with KB and with L1210 was inactive. The MIC in the assay with Micrococcus luteus, against Cryptococcus neoformans and against Trichophyton benhamiae [1] was 4.16 µg/mL (≈ 9.07 µM) in each case.
Take `C=C1CC[C@@H]2CCC3=C([C@@H](C/C(C)=C/[C@@H](OC(C)=O)C1)NC3=O)C2(C)C` [CESPITULACTAM E]: the outcome in the assay with Staphylococcus aureus, in the assay on KB and in the assay on L1210 was inactive. Moreover, in the assay with Trichophyton benhamiae [1], the MIC was 4.16 µg/mL (≈ 11.6 µM).
For the compound `C=C1CC[C@@H]2CCC3=C(C2(C)C)[C@@](O)(C/C(C)=C/[C@@H](O)C1)N(CC)C3=O` [CESPITULACTAM G], the result with Staphylococcus aureus, in the assay with KB and in the assay on L1210 was inactive. The compound further returned an MIC in the assay on Trichophyton benhamiae [2] of 2.08 µg/mL (≈ 5.79 µM).
For the compound `C=C1CC[C@@H]2CCC3=C(C2(C)C)[C@@](O)(C/C(C)=C/[C@@H](O)C1)NC3=O`, the outcome with Staphylococcus aureus, in the assay on KB and with L1210 was inactive.
As for `C=C1CC[C@@H]2CC[C@@H]3C(=O)N(CCc4ccc(O)cc4)C(=C3C2(C)C)C/C(C)=C/[C@@H](O)C1` [CESPITULACTAM K], in the assay with Staphylococcus aureus, the outcome was inactive. Besides, the result with KB and in the assay with L1210 was Active. The MIC in the assay on Micrococcus luteus and against Cryptococcus neoformans was 4.16 µg/mL (≈ 9.55 µM) each time.
For `C=C1CC[C@@H]2CCC3=C([C@@H](C/C(C)=C/[C@@H](O)C1)NC3=O)C2(C)C` [CESPITULACTAM D], the result in the assay on Staphylococcus aureus, in the assay with KB and in the assay with L1210 was inactive. In addition, 4.16 µg/mL (≈ 13.2 µM) was the least that counted as inhibitory against Micrococcus luteus (MIC).
For the compound `C=C1CC[C@@H]2CCC3C(=O)N/C(=C/C(C)CC(=O)C1)C3(O)C2(C)C` (stereo partly drawn), the outcome in the assay on Staphylococcus aureus, in the assay on KB and with L1210 was inactive. This compound also registered an MIC with Cryptococcus neoformans of 4.16 µg/mL (≈ 12.6 µM).
`C=C1CC[C@@H]2CCC3=C([C@@H](C/C(C)=C/[C@@H](O)C1)N(C)C3=O)C2(C)C`: the result with Staphylococcus aureus, with KB and in the assay on L1210 was inactive.

As a reminder, the MIC is the lowest concentration that inhibits growth of the organism. A lower MIC goes with greater potency.

For the origin of these results see ChEMBL document CHEMBL1141447, “Nitrogen-containing verticillene diterpenoids from the Taiwanese soft coral Cespitularia taeniata” (2007).
